Source: ChEMBL document CHEMBL4330127, “Discovery of Novel Pyruvate Dehydrogenase Kinase 4 Inhibitors for Potential Oral Treatment of Metabolic Diseases” (J Med Chem, 2019)

Legend:
[1] = molecular target: T1, [Pyruvate dehydrogenase (acetyl-transferring)] kinase isozyme 4, mitochondrial (Homo sapiens, UniProt Q16654); assay: Inhibition of PDK4 in HEK293T cells assessed as reduction in PDHE1alpha phosphorylation at Ser-232 residue by measuring phosphorylated PDHE1alpha level at 10 uM after 24 hrs by Western blot analysis; format: cell-based
Method in brief: (§1)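 HEK293T cells grown in high-glucose DMEM with 10% FBS at 37 °C, 5% CO2. Medium renewed after 24 h, then cells exposed to compound for 24 h and lysed. 20 μg protein per lane Western blotted with antibodies to phospho-PDHE1α Ser232, Ser293 and Ser300 and to total PDHE1α. Band intensity quantified relative to control; triplicate.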
Target sequence in this assay (Q16654 whole entry, looked up): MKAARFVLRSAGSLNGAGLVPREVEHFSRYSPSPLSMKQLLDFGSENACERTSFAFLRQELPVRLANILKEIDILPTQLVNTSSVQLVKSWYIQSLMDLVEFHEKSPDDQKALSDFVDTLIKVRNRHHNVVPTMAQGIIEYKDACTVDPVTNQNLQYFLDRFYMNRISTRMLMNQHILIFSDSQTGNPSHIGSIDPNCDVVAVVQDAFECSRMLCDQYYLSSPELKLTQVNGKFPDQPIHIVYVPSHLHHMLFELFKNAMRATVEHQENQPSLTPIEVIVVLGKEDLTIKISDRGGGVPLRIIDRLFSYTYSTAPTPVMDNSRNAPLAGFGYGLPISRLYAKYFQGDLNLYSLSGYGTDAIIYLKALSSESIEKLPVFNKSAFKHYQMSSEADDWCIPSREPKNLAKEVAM

[2] = molecular target: T1, [Pyruvate dehydrogenase (acetyl-transferring)] kinase isozyme 4, mitochondrial; assay: Inhibition of PDK4 in HEK293T cells assessed as reduction in PDHE1alpha phosphorylation at Ser-293 residue by measuring phosphorylated PDHE1alpha level at 10 uM after 24 hrs by Western blot analysis; format: cell-based; method in brief: as §1
Target sequence in this assay (Q16654 whole entry, looked up): as above

[3] = molecular target: T1, [Pyruvate dehydrogenase (acetyl-transferring)] kinase isozyme 4, mitochondrial; assay: Inhibition of PDK4 in HEK293T cells assessed as reduction in PDHE1alpha phosphorylation at Ser-300 residue by measuring phosphorylated PDHE1alpha level at 10 uM after 24 hrs by Western blot analysis; format: cell-based; method in brief: as §1
Target sequence in this assay (Q16654 whole entry, looked up): as above

[4] = molecular target: T1, [Pyruvate dehydrogenase (acetyl-transferring)] kinase isozyme 4, mitochondrial; assay: Inhibition of PDK4 (unknown origin) at 10 uM relative to control
Target sequence in this assay (Q16654 whole entry, looked up): as above

[5] = molecular target: T1, [Pyruvate dehydrogenase (acetyl-transferring)] kinase isozyme 4, mitochondrial; assay: Inhibition of PDK4 (unknown origin)
Target sequence in this assay (Q16654 whole entry): as the sequence (Q16654 whole entry, looked up) above

[6] = Metabolic stability in rat liver microsomes assessed as parent compound remaining after 30 mins by LC-MS/MS analysis; format: ADME, Microsome; conditions: read-out: Stability
[7] = Metabolic stability in human liver microsomes assessed as parent compound remaining at 1 uM after 30 mins by LC-MS/MS analysis

| Compound | inhibition [4] | also measured |
| --- | --- | --- |
| O=S(=O)(c1ccc(O)cc1O)N1Cc2cc(O)cc(O)c2C1 | 34.1% | fold change (FC) [1]: 0.62; fold change (FC) [2]: 0.98; fold change (FC) [3]: 0.93 |
| O=C1c2ccccc2C(=O)c2c1cccc2-c1cn[nH]c1 | 32.9% | – |
| CCOC(=O)C(C)n1cc(-c2cccc3c2C(=O)c2ccccc2C3=O)cn1 (stereo not given) | 29.4% | – |
| CC(C)(C)OC(=O)N1CC=C(c2cccc3c2C(=O)c2ccccc2C3=O)CC1 | 53.4% | IC50 [5]: 0.6 µM |
| O=C1c2ccccc2C(O)(C(F)(F)F)c2cccc(C3=CCNCC3)c21 (stereo not given) | 29.7% | – |
| O=C1c2ccccc2C(=O)c2c(Br)cccc21 | 37.8% | – |
| O=C1c2ccccc2C(=O)c2c1cccc2-c1ccc(O)cc1 | 35.9% | – |
| O=C1c2ccccc2C(=O)c2c1cccc2C1=CCNCC1 | 35.6% | – |
| O=C1c2ccccc2C(=O)c2c1cccc2C1=CCN(C(=O)OCc2ccccc2)CC1 | 41.6% | – |
| CC(C(=O)O)n1cc(-c2cccc3c2C(=O)c2ccccc2C3(O)C(F)(F)F)cn1 (stereo not given) | 47.2% | IC50 [5]: 0.143 µM |
| O=C(O)c1ccc(-c2cccc3c2C(=O)c2ccccc2C3=O)cc1 | 30.4% | – |
| CC(C)(C)OC(=O)N1CCC(n2cc(-c3cccc4c3C(=O)c3ccccc3C4(O)C(F)(F)F)cn2)CC1 (stereo not given) | 32.1% | – |
| CCOC(=O)C(C)n1cc(-c2cccc3c2C(=O)c2ccccc2C3(O)C(F)(F)F)cn1 (stereo not given) | 36.9% | – |
| CC(C(=O)O)n1cc(-c2cccc3c2C(=O)c2ccccc2C3=O)cn1 (stereo not given) | 45.9% | – |
| CC(C)(C)OC(=O)N1CC=C(c2cccc3c2C(=O)c2ccccc2C3(O)C(F)(F)F)CC1 (stereo not given) | 17.3% | – |
| CC(C)(C)OC(=O)N1CCC(n2cc(-c3cccc4c3C(=O)c3ccccc3C4=O)cn2)CC1 | 32.6% | – |
| O=C1c2ccccc2C(O)(C(F)(F)F)c2cccc(C3=CCN(C(=O)OCc4ccccc4)CC3)c21 (stereo not given) | 34.1% | – |
| O=C1CC2(CCCC2)CC(=O)N1CCCCN1CCN(c2ncccn2)CC1 [BUSPIRONE] | – | remaining at 0.5 h [6]: 0.1%; remaining at 0.5 h, 1 µM [7]: 4% |
| O=C1c2ccccc2C(=O)c2c1cccc2-c1cnn(C2CCCCO2)c1 (stereo not given) | 24.3% | – |
| CS(=O)(=O)N1CC=C(c2cccc3c2C(=O)c2ccccc2C3=O)CC1 | 29.5% | – |
| O=C1c2ccccc2C(=O)c2c1cccc2-c1cccnc1 | 25.4% | – |
| O=C1c2ccccc2C(O)(C(F)(F)F)c2cccc(-c3cnn(C4CCNCC4)c3)c21 (stereo not given) | 30.2% | – |
| O=C1c2ccccc2C(=O)c2c1cccc2C1=CCN(C(=O)Nc2ccccc2)CC1 | 32.6% | – |
| O=C1c2ccccc2C(=O)c2ccccc21 | 40.7% | – |
